# Laboratory results as given in ChEMBL document CHEMBL1127615, “5,7-Dimethoxy-3-(4-pyridinyl)quinoline is a potent and selective inhibitor of human vascular beta-type platelet-derived growth factor receptor tyrosine kinase” (J Med Chem, 1994).
# Assays:
# [1] = target: Platelet-derived growth factor receptor (Homo sapiens, UniProt P09619+P16234); assay: Inhibition of Platelet-derived growth factor receptor tyrosine kinase; type: protein-complex assay
# [2] = target: Receptor tyrosine-protein kinase erbB-2 (Homo sapiens, UniProt P04626); assay: Inhibition of erbB2 receptor
# [3] = target: Tyrosine-protein kinase Lck (Homo sapiens, UniProt P06239); assay: Inhibition of p56 lck kinase
# [4] = Inhibition of vascular smooth muscle cell proliferation by [3H]thymidine incorporation; type: functional; details: Homo sapiens
# Summary of the method: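 Primary human vascular smooth muscle cells, serum-starved 48 h, then inhibitor for 2 h, PDGF-BB (10 ng/mL) for 24 h, then [3H]thymidine (0.5 μCi/mL) for 24 h more. Cells were washed with ice-cold 5% TCA, extracted with 0.1 N NaOH (30 min, 25 °C), neutralized and counted. Inhibition is relative to vehicle (≤0.5% DMSO).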
# [5] = target: Protein kinase C (PKC); assay: Inhibition of Serine/threonine protein kinases C; type: protein assay, Homo sapiens
# Sequence of Receptor tyrosine-protein kinase erbB-2 (P04626 whole entry): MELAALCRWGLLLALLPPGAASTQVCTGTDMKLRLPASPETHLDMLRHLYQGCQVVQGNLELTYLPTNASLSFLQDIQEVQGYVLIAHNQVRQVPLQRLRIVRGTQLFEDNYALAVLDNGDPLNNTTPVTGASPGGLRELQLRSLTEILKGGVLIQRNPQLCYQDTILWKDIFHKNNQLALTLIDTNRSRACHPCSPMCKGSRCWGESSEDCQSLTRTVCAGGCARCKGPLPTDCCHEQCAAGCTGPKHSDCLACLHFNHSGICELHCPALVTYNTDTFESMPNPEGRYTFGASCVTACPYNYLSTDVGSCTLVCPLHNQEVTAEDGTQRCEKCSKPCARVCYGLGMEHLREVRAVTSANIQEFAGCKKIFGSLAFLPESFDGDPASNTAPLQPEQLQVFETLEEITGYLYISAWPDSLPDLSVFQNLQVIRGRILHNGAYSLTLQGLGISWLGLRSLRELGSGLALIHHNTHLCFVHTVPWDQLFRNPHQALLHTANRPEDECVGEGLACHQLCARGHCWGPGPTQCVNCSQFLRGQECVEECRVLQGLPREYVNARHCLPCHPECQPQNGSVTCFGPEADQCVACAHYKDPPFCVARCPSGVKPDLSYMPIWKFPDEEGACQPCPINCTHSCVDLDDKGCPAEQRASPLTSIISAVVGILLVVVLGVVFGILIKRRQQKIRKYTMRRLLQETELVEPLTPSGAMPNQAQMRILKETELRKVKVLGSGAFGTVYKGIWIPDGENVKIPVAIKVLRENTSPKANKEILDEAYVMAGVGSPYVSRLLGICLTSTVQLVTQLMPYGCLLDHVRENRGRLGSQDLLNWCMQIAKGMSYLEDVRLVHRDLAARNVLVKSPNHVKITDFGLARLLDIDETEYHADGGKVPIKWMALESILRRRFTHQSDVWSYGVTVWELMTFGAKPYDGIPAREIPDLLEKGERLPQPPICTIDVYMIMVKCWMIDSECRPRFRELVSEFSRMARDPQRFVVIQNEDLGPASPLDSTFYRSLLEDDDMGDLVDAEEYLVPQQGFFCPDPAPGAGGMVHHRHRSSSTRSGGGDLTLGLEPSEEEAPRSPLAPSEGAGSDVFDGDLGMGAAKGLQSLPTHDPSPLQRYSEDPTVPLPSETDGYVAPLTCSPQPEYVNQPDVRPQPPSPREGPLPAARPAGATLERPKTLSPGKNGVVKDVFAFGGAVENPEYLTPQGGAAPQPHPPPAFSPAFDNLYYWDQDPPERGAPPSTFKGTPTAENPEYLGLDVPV
# Sequence of Tyrosine-protein kinase Lck (P06239 whole entry): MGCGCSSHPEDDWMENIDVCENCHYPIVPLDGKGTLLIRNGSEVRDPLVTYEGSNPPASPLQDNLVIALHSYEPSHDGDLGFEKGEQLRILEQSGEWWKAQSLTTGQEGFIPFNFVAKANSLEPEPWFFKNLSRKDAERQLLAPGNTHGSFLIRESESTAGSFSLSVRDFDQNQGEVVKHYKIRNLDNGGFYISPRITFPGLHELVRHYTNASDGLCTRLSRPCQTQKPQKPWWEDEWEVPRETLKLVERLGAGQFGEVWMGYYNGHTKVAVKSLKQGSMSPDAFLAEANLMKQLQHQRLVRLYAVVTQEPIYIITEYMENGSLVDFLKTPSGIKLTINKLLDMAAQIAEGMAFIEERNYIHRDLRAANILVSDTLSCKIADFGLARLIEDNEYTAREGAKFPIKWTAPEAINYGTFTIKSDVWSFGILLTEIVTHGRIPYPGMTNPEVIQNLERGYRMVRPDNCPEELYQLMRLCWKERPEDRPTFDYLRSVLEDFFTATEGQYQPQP
SMILES,IC50 [1],IC50 [2],IC50 [3],IC50 [4],IC50 [5]
COc1ccc2c(C)c(-c3ccncc3)cnc2c1,> 50 µM,,,,
c1ccc2ncc(-c3ccncc3)cc2c1,1.5 µM,,,,
COc1cc2cc(-c3ccncc3)cnc2cc1OC,,> 10 µM,> 10 µM,1.8 µM,> 10 µM
Oc1cc(O)c2cc(-c3ccncc3)cnc2c1,1.3 µM,,,5.5 µM,
COc1ccc2ncc(-c3ccncc3)c(C)c2c1,> 50 µM,,,,
Oc1cc2cc(-c3ccncc3)cnc2cc1O,36 µM,,,,> 10 µM
Clc1ccc2cc(-c3ccncc3)cnc2c1,0.3 µM,,,,> 10 µM
COc1ccc2ncc(-c3ccncc3)cc2c1,0.4 µM,,,,
COc1ccc2cc(-c3ccncc3)cnc2c1,0.6 µM,,,6.5 µM,
COc1cc2ncc(-c3ccncc3)cc2c(OC)c1OC,0.4 µM,,,3.5 µM,
Oc1ccc2cc(-c3ccncc3)cnc2c1,9.2 µM,,,> 10 µM,
COc1cc(OC)c2cc(-c3ccncc3)cnc2c1,,> 10 µM,,0.9 µM,> 10 µM
